Reference: ChEMBL document CHEMBL1123419, “Synthesis and antiviral activity of sulfonamidobenzophenone oximes and sulfonamidobenzamides” (1986)
Converted amounts (≈) assume the structure as drawn.

Experiments:
CV-1 [1] = assay: Effect on time of addiction in poliovirus infected CV-1 cells treated with 1 ug/mL of compound at 0 h. virus titer 4.8*10e8; type: functional, Cercopithecidae
Poliovirus 1 = assay: microbe, parasite or virus in culture; type: functional; conditions: Enterovirus C; read-out: ED50 (the source's name)
LLC-MK2 = assay: Antiviral activity was measured against LLC-MK2 cells injected with enterovirus 70; type: functional, Cercopithecidae
Outline: (§1)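 Plaque reduction: confluent monolayers were infected with 100-200 PFU. Hela (Ohio) cells were used for rhinoviruses 10 and 1A and coxsackieviruses B4 and A9, CV-1 for poliovirus type 1 Mahoney, and LLC-MK2 for enterovirus 70. Cells were overlaid with 2.0% agar in MEM plus 4% FBS containing serial compound concentrations. Incubation was 37 °C for polio/coxsackie and 33 °C for rhino/enterovirus, with a neutral red (0.004%) second overlay. ED50 was taken from the dose-response curve.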

HeLa [2] = assay: Antiviral activity was measured against Hela cells injected with coxsackie virus type A9; type: functional, Homo sapiens; outline: as §1
HeLa [3] = assay: Antiviral activity was measured against Hela cells injected with rhinovirus 1A; type: functional, Homo sapiens
Outline: (§2)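 Rhinovirus spectrum in Hela cells: infected cultures were kept 3 days at 33 °C, stained with crystal violet and examined microscopically for cytopathic effect. The end point was 50% inhibition.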

Enterovirus = assay: Antiviral activity against rhinovirus 1A using plaque-inhibition assay; type: functional; conditions: read-out: ED50 (the source's name); outline: as §1
HeLa [4] = assay: Antiviral activity was measured against Hela cells injected with rhinovirus 10; type: functional, Homo sapiens; outline: as §2
CV-1 [5] = assay: Effect on time of addiction in poliovirus infected CV-1 cells treated with 1 ug/mL of compound at 2 h. virus titer 5.0*10e8; type: functional, Cercopithecidae
CV-1 [6] = assay: Effect on time of addiction in poliovirus infected CV-1 cells treated with 1 ug/mL of compound at 3 h. virus titer 1.6*10e9; type: functional, Cercopithecidae
CV-1 [7] = assay: Effect on time of addiction in poliovirus infected CV-1 cells treated with 1 ug/mL of compound at 1 h. virus titer 3.6*10e8; type: functional, Cercopithecidae
CV-1 [8] = assay: Chemotherapeutic index in CV-1 cells (chemotherapeutic index=50% cytotoxic dose/50% effective dose).; type: functional, Cercopithecidae
Outline: (§3)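 Index = 50% cytotoxic dose / 50% plaque-inhibition dose. For cytotoxicity, 200 cells/mL in suspension were mixed with 10% FBS MEM carrying serial compound dilutions and incubated 7 days at 37 °C under 5% CO2. Colonies were stained with 1% crystal violet and counted, and the 50% cytotoxic dose was read from the dose-response curve.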

CV-1 [9] = assay: Compound was evaluated for its failure of virucidal activity in poliovirus infected CV-1 cells at 0.5 ug/mL. virus titer 6.4*10e7 PFU/mL; type: functional, Cercopithecidae
CV-1 [10] = assay: Compound was evaluated for its failure of virucidal activity in poliovirus infected CV-1 cells at 50 ug/mL. virus titer 7.4*10e7 PFU/mL; type: functional, Cercopithecidae
CV-1 [11] = assay: Effect on time of addiction in poliovirus infected CV-1 cells treated with 1 ug/mL of compound at 4 h. virus titer 3.1*10e9; type: functional, Cercopithecidae
CV-1 [12] = assay: Effect on time of addiction in poliovirus infected CV-1 cells treated with 1 ug/mL of compound at 5 h. virus titer 4.3*10e9; type: functional, Cercopithecidae
HeLa [13] = assay: Antiviral activity was measured against Hela cells injected with coxsackie virus type B4; type: functional, Homo sapiens; outline: as §1
HeLa [14] = assay: Antiviral activity was measured against Hela cells injected with rhinovirus 19; type: functional, Homo sapiens; outline: as §2
HeLa [15] = assay: Antiviral activity was measured against Hela cells injected with rhinovirus 26; type: functional, Homo sapiens; outline: as §2
CV-1 [16] = assay: Compound was evaluated for its failure of virucidal activity in poliovirus infected CV-1 cells at 5 ug/mL. virus titer 7.6*10e7 PFU/mL; type: functional, Cercopithecidae
CV-1 [17] = assay: Compound was evaluated for its failure of virucidal activity in poliovirus infected CV-1 cells at 5 ug/mL. virus titer 7.1*10e7 PFU/mL; type: functional, Cercopithecidae
CV-1 [18] = assay: Compound was evaluated for its failure of virucidal activity in poliovirus infected CV-1 cells at 0.5 ug/mL. virus titer 6.6*10e7 PFU/mL; type: functional, Cercopithecidae
CV-1 [19] = assay: Compound was evaluated for chemotherapeutic index in CV-1 cells (chemotherapeutic index=50% cytotoxic dose/50% effective dose); type: functional, Cercopithecidae; outline: as §3

Row | Structure (SMILES) | EC50 (Poliovirus 1) [µg/mL] | ED50 (HeLa [2]) [µg/mL] | ED50 (HeLa [3]) [µg/mL] | EC50 (Enterovirus) [µg/mL] | ED50 (HeLa [4]) [µg/mL] | Chemotherapeutic index (CV-1 [8]) | Inhibition (CV-1 [10]) [%] | ED50 (HeLa [13]) [µg/mL] | ED50 (HeLa [14]) [µg/mL] | ED50 (HeLa [15]) [µg/mL] | also measured
1 | CN(C)S(=O)(=O)Nc1ccc(C(=O)NCCCCc2ccccc2)cc1 | 0.09 (≈ 0.24 µM) | 0.4 (≈ 1.07 µM) | 0.12 (≈ 0.32 µM) | 0.13 (≈ 0.346 µM) | 0.09 (≈ 0.24 µM) | 18 | 0 | 0.42 (≈ 1.12 µM) | 0.12 (≈ 0.32 µM) | 0.13 (≈ 0.346 µM) | Inhibition (CV-1 [1]): 88.3%; ED50 (LLC-MK2): 0.7 µg/mL (≈ 1.86 µM); Inhibition (CV-1 [5]): 87.8%; Inhibition (CV-1 [6]): 61%; Inhibition (CV-1 [7]): 91.2%; Inhibition (CV-1 [9]): 10%; Inhibition (CV-1 [11]): 24.4%; Inhibition (CV-1 [12]): 0%; Inhibition (CV-1 [16]): 3%
2 | CN(C)S(=O)(=O)Nc1ccc(C(=O)Nc2ccc(Br)cc2)cc1 | 0.3 (≈ 0.753 µM) | 5.2 (≈ 13.1 µM) | 0.68 (≈ 1.71 µM) | 0.26 (≈ 0.653 µM) | 0.42 (≈ 1.05 µM) | 600 | 0 | 4 (≈ 10 µM) | 0.6 (≈ 1.51 µM) | 0.68 (≈ 1.71 µM) | Inhibition (CV-1 [17]): 0%; Inhibition (CV-1 [18]): 12%
3 | CN(C)S(=O)(=O)Nc1cccc(/C(=N/O)c2cccc(N)c2)c1 | 0.7 (≈ 2.09 µM) | – | – | – | – | – | – | – | – | – | Chemotherapeutic index (CV-1 [19]): 66
